16 molecules from ChEMBL document CHEMBL4619797, “Antiglioma Activity of Aryl and Amido-Aryl Acetamidine Derivatives Targeting iNOS: Synthesis and Biological Evaluation” (ACS Med Chem Lett, 2020) can be followed below.

For data set [1], the target named is T1, Nitric oxide synthase 3 (Homo sapiens) (UniProt P29474).
T1 sequence (whole entry): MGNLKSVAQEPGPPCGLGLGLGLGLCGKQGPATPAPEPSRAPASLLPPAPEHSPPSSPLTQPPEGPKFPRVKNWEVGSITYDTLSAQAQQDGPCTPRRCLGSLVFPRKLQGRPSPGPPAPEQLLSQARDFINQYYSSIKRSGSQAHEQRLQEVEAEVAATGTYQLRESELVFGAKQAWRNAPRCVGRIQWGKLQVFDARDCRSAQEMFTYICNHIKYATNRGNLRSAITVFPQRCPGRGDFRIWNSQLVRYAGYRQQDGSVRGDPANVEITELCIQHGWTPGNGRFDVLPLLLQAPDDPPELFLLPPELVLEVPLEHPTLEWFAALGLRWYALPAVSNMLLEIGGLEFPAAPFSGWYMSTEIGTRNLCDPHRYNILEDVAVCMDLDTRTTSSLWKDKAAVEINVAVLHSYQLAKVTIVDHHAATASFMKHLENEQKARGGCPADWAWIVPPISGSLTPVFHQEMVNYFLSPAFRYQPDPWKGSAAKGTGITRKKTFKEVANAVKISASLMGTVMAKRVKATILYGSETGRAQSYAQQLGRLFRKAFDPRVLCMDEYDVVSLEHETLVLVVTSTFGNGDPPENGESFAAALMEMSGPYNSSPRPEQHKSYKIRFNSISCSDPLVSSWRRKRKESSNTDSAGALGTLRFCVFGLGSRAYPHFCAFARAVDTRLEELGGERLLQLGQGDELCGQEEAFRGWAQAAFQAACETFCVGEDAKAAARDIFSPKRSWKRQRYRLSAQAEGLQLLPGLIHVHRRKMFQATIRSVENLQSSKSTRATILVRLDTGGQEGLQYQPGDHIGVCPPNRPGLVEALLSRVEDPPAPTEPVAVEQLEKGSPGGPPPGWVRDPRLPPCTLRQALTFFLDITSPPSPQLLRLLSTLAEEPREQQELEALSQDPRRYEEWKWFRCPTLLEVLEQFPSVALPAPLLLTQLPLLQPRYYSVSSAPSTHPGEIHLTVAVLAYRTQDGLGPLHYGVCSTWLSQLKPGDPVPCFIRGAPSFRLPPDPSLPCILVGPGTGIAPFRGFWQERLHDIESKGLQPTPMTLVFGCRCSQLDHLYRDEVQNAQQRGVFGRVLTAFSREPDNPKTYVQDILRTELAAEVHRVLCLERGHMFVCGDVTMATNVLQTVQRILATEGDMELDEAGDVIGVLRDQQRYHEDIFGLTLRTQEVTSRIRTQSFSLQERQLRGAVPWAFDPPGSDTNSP
The data set is described as follows: Inhibition of human eNOS at 10 uM using L-arginine as substrate preincubated for 15 mins followed by NADPH addition and measured after 20 mins by OPA/NAC reagent based HPLC-fluorimetric analysis relative to control. In a few lines: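 eNOS percent inhibition screened at 10 μM compound; mean ± SD of triplicate experiments.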

In data set [2] the target is T2, Nitric oxide synthase, inducible (Homo sapiens, UniProt P35228). The data set can be described thus: Inhibition of recombinant N-terminal His-tagged human iNOS expressed in Escherichia coli at 1 uM using L-arginine as substrate preincubated for 15 mins followed by NADPH addition and measured after 20 mins by OPA/NAC reagent based HPLC-fluorimetric analysis relative to control. In short, it runs like this:
(§1)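 Primary screen: percent inhibition of iNOS and nNOS measured at 1 μM compound; mean ± SD of triplicate experiments.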

Data set [3] deals with T3, Nitric oxide synthase 1 (Homo sapiens, UniProt P29475). The data set can be described thus: Inhibition of recombinant human nNOS expressed in Escherichia coli at 1 uM using L-arginine as substrate preincubated for 15 mins followed by NADPH addition and measured after 20 mins by OPA/NAC reagent based HPLC-fluorimetric analysis relative to control. In short, it runs like this: as §1

The test system of data set [4] is C6. The data set is described as follows: Antiproliferative activity against rat C6 cells assessed as inhibition of cell proliferation at 500 uM after 24 hrs by MTT assay. Type of data set: functional, cell-based. In a few lines: (§2)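 C6 rat glioma cells exposed 24 h to increasing concentrations (0–1500 μM); metabolic activity by MTT, expressed as percent of untreated cultures (100%); means ± SD of three replicates.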
On the technique in general: Tetrazolium dyes change colour on reduction, which living cells bring about.

Data set [5] can be described thus: Cytotoxicity against rat CTX/TNA2 cells assessed as reduction in cell metabolic activity at 1500 uM after 24 hrs by MTT assay. Type of data set: ADME, cell-based. In a few lines:
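Rat astrocytes (CTX) exposed 24 h to increasing concentrations up to 1500 μM; metabolic activity by MTT, expressed as percent of untreated (0 μM) cultures set at 100%; means ± SD of three replicates.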

Data set [6] has as its system C6. The data set is described as follows: Antiproliferative activity against rat C6 cells assessed as LDH release at 500 to 1000 uM after 24 hrs by CytoTox 96 Non-Radioactive assay (reference value: 13.49%). In kind it is functional. (In general: LDH in the medium is a marker of cell lysis.)
Data set [7] relates to C6. The data set can be described thus: Antiproliferative activity against rat C6 cells assessed as cell metabolic activity at 750 uM after 24 hrs by MTT assay relative to control. Type of data set: functional. In a few lines: as §2
For data set [8], the system named is C6. The data set can be described thus: Antiproliferative activity against rat C6 cells assessed as cell metabolic activity at 1000 uM after 24 hrs by MTT assay relative to control. Type of data set: functional. In short, it runs like this:
as §2

Data set [9] addresses T2, Nitric oxide synthase, inducible. The data set is described as follows: Inhibition of recombinant N-terminal His-tagged human iNOS expressed in Escherichia coli using L-arginine as substrate preincubated for 15 mins followed by NADPH addition and measured after 20 mins by OPA/NAC reagent based HPLC-fluorimetric analysis. In short, it runs like this: (§3)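 IC50 against human iNOS, nNOS and eNOS from experiments in triplicate at seven different concentrations; mean ± SD reported.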

In data set [10] the test system is C6. The data set is described as follows: Antiproliferative activity against rat C6 cells assessed as cell metabolic activity at 1500 uM after 24 hrs by MTT assay relative to control. In kind it is functional. In short, it runs like this:
as §2

Data set [11] deals with C6. The data set is described as follows: Antiproliferative activity against rat C6 cells assessed as inhibition of cell proliferation at 500 uM after 24 hrs by MTT assay relative to control. In kind it is functional. Conditions: C6, 24 h. In short, it runs like this: as §2
In data set [12] the target is Nitric oxide sythases; iNOS & nNOS (Homo sapiens) (UniProt P29475+P35228). The data set can be described thus: Selectivity index, ratio of IC50 for recombinant human nNOS expressed in Escherichia coli to IC50 for recombinant N-terminal His-tagged human iNOS expressed in Escherichia coli. In short, it runs like this:
(§4)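 Ratio of IC50 values for human eNOS or nNOS to that for human iNOS, each IC50 from triplicate runs at seven concentrations.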

Data set [13] concerns C6. The data set is described as follows: Antiproliferative activity against rat C6 cells assessed as LDH release at 250 uM after 24 hrs by CytoTox 96 Non-Radioactive assay (reference value: 13.49%). Type of data set: functional.
The species entered for data set [14] is Homo sapiens. The data set can be described thus: Selectivity index, ratio of IC50 for recombinant human eNOS to IC50 for recombinant N-terminal His-tagged human iNOS expressed in Escherichia coli. In a few lines: as §4
In data set [15] the test system is C6. The data set can be described thus: Antiproliferative activity against rat C6 cells assessed as increase in LDH release after 24 hrs by CytoTox 96 Non-Radioactive assay. Type of data set: functional, cell-based.
Data set [16] has as its target T4, Nitric oxide synthase 3 (Homo sapiens, UniProt P29474).
T4 sequence (P29474 whole entry): T1 sequence (whole entry)
The data set can be described thus: Inhibition of human eNOS using L-argininge as substrate preincubated for 15 mins followed by NADPH addition and measured after 20 mins by OPA/NAC reagent based HPLC analysis. In a few lines: as §3

In data set [17] the test system is C6. The data set is described as follows: Antiproliferative activity against rat C6 cells assessed as cell metabolic activity at 50 uM after 24 hrs by MTT assay relative to control. In kind it is functional. In short, it runs like this: as §2
The subject of data set [18] is C6. The data set is described as follows: Antiproliferative activity against rat C6 cells assessed as reduction in cell metabolic activity after 24 hrs by MTT assay. In kind it is functional, cell-based. In a few lines: as §2
The target in data set [19] is T3, Nitric oxide synthase 1. The data set can be described thus: Inhibition of recombinant human nNOS expressed in Escherichia coli using L-arginine as substrate preincubated for 15 mins followed by NADPH addition and measured after 20 mins by OPA/NAC reagent based HPLC-fluorimetric analysis. In a few lines:
as §3

Active and inactive are the calls of the source. No cut-off for these calls is given here.

T2 sequence (P35228 whole entry): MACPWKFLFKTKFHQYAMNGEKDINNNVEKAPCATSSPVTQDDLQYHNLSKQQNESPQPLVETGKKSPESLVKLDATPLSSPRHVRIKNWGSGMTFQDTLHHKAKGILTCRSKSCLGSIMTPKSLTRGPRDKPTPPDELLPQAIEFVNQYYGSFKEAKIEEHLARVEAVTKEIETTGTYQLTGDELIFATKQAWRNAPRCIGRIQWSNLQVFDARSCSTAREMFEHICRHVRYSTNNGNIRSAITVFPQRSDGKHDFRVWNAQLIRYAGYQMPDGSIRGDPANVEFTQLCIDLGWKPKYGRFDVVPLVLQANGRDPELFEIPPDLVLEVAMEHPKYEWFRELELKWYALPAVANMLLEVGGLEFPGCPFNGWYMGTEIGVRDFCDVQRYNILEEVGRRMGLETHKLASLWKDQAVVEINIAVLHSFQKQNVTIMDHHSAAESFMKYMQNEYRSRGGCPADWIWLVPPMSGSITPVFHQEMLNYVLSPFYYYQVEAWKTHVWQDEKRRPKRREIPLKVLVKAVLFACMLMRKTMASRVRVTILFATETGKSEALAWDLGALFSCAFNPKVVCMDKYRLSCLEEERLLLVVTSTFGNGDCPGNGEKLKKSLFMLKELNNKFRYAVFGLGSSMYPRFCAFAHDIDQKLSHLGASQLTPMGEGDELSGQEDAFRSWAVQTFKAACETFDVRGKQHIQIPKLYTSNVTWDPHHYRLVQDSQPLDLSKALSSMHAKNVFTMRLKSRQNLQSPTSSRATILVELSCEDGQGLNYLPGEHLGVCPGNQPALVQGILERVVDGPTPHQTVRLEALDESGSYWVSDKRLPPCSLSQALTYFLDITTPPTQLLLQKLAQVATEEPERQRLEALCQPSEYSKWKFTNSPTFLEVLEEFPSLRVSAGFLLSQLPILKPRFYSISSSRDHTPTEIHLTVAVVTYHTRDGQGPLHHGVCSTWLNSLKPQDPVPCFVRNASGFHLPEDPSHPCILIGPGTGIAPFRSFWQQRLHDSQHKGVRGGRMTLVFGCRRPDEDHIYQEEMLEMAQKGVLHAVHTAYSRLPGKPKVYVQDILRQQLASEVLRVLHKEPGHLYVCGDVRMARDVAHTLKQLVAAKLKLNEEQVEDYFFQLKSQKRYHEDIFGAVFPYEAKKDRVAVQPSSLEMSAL
T3 sequence (P29475 whole entry): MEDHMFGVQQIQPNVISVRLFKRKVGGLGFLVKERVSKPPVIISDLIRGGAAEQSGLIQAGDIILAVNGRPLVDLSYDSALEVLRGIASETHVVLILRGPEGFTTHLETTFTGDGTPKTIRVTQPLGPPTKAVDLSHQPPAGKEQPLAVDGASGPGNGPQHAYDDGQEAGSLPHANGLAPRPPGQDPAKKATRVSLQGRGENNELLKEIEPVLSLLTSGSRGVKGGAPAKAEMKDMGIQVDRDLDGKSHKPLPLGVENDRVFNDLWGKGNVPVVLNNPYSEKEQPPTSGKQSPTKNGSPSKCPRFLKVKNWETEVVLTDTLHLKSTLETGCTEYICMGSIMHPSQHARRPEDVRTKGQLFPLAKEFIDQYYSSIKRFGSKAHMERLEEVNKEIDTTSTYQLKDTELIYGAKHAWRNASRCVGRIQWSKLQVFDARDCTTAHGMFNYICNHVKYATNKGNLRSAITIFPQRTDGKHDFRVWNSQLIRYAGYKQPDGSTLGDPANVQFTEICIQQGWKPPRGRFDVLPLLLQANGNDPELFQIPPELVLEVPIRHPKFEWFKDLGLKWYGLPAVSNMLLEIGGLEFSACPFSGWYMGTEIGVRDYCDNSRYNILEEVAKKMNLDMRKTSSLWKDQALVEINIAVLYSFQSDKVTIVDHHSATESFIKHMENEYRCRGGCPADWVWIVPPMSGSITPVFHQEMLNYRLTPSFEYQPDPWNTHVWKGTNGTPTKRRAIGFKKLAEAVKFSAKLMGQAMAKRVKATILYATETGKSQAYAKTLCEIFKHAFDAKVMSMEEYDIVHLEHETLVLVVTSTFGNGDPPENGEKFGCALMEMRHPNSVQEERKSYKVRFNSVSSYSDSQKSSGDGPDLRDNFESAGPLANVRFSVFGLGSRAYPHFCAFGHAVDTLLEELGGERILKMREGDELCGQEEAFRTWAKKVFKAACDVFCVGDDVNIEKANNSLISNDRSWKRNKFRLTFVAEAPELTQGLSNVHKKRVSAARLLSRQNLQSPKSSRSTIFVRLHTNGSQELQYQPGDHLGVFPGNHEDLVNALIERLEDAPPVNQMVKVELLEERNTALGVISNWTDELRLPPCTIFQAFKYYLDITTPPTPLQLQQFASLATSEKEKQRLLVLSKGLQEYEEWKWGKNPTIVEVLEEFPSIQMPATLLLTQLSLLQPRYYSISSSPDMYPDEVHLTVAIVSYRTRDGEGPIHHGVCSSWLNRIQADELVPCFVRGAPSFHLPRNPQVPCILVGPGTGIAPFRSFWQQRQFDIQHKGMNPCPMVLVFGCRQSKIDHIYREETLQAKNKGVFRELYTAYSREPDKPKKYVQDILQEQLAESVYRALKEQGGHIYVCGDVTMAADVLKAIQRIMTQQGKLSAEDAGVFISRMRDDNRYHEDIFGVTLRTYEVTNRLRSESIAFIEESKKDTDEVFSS
Sequence of Nitric oxide sythases; iNOS & nNOS (Homo sapiens) (P29475 whole entry, looked up): as the sequence (P29475 whole entry) above
Sequence of Nitric oxide sythases; iNOS & nNOS (Homo sapiens) (P35228 whole entry, looked up): as the sequence (P35228 whole entry) above

Usually inhibition stands for the change of the read-out against control, counted positive when it falls. With `CC(=N)Nc1ccc(C(=O)Nc2nccs2)cc1`, the inhibition came to 0% in [1], 84% in data set [2] and 96% in data set [3].
`CC(=N)NCc1cccc(CNC(=O)C2CCCN2)c1` (stereo not drawn): in [4], the outcome was inactive.
Consider `CC(=N)NCc1ccc(F)cc1`, for which the inhibition in data set [1] stood at 5%; in [2], 93%; in data set [3], 0%.
In the same order, the values of `CC(=N)Nc1ccc(F)cc1` are 0%, 85% and 10%.
One may read the IC50 as the concentration at which inhibition is half-maximal. `Br.CC(=N)Nc1ccc(C(=O)Nc2ccc(F)cc2)cc1`: the inhibition in data set [1] was 0%; in [2] it was 100%; in data set [3], 0%. In addition, the Activity result is listed as “Toxic” in data set [5]; 27% in data set [6]; 64.86% in data set [7]; 65.22% in [8]; 64.42% in data set [10]; 22.48% in data set [13]. Further, the Activity result is “Dose-dependent effect” in data set [15], 86.45% in data set [17] and “Dose-dependent effect” in data set [18]. Moreover, the results for the IC50 in data set [9], in data set [16] and in data set [19] were 11 nM, > 10000 nM and 6200 nM, respectively. In data set [11], the inhibition at 500 µM was 31%. Further, the Ratio IC50 in data set [12] was 563; in data set [14], > 900.
As for `CC(=N)NCc1ccc(C(=O)Nc2nccs2)cc1`, the inhibition in [1] came to 0%; in data set [2] it was 100%; in data set [3] it was 0%.
With `CC(=N)Nc1nc(-c2ccccc2)cs1`, the inhibition was found to be 14% in data set [1], 100% in [2] and 2% in data set [3].
For `Cn1nnc2c(C(N)=O)ncn2c1=O` [TEMOZOLOMIDE], the inhibition at 500 µM in [11] turned out to be 12%.
With `CC(=N)Nc1nc(-c2ccc(Cl)cc2)cs1`, the inhibition was 4% in [1], 100% in data set [2] and 13% in data set [3].
On the same counts, the results for `CC(=N)NCc1ccc(C(=O)O)cc1` are 4%, 70% and 0%.
Consider `CC(N)C(=O)Cc1cn[nH]c1` (stereo not drawn), for which the IC50 in data set [9] stood at 681 nM.
As for `CC(=N)NCc1cccc(CN)c1`, the outcome in data set [4] was inactive.
In the case of `CC(=N)Nc1ccc(S(=O)(=O)Nc2nccs2)cc1`, the inhibition in [1] is 3%; in data set [2], 81%; in data set [3], 47%.
On the same counts, the results for `CC(=N)NCc1ccc(C(=O)Nc2ccc(F)cc2)cc1` are 0%, 87% and 97%.
In the case of `CC(=N)Nc1ccc(C(=O)O)cc1`, the results for the inhibition in [1], in data set [2] and in [3] were 62%, 86% and 14%, respectively.
Consider `CC(=N)NCc1cccc(CNC(=O)CCC(=O)O)c1`, for which the IC50 in data set [9] is 428 nM.
